Data on 19 compounds can be found in ChEMBL document CHEMBL3046018, “Design, syntheses and 3D-QSAR studies of novel N-phenyl pyrrolidin-2-ones and N-phenyl-1H-pyrrol-2-ones as protoporphyrinogen oxidase inhibitors” (Bioorg Med Chem, 2010).

Test [1] deals with Eclipta prostrata. Briefly: Herbicidal activity against Eclipta prostrata assessed as growth inhibition at 150 g ai/ha using post-emergence protocol under greenhouse conditions measured 15 days after compound treatment. Conditions: 360 h, read-out: GI. It counts as functional. Put shortly: (§1)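 Post-emergence greenhouse spray on pot-grown broadleaf weeds at the 2-leaf stage. Formulation concentrates were diluted with water. Soil was clay, pH 6.5, 1.6% organic matter, 37.3% clay particles, CEC 12.1 mol/kg. The rate was total active ingredient divided by pot surface area. Untreated seedlings and DMF-treated seedlings served as controls.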

In test [2] the test system is Chenopodium album. Briefly: Herbicidal activity against Chenopodium album assessed as growth inhibition at 150 g ai/ha using post-emergence protocol under greenhouse conditions measured 15 days after compound treatment. It is filed as functional. Conditions: 360 h, read-out: GI. Summed up:
as §1

The subject of test [3] is Amaranthus retroflexus. Briefly: Herbicidal activity against Amaranthus retroflexus assessed as growth inhibition at 150 g ai/ha using post-emergence protocol under greenhouse conditions measured 15 days after compound treatment. Conditions: 360 h, read-out: GI. It is filed as functional. Put shortly:
as §1

The test system of test [4] is Brassica juncea. Description: Herbicidal activity against Brassica juncea assessed as growth inhibition at 150 g ai/ha using post-emergence protocol under greenhouse conditions measured 15 days after compound treatment. It counts as functional. Conditions: 360 h, read-out: GI. Summed up: as §1
The test system of test [5] is Setaria viridis. Briefly: Herbicidal activity against Setaria viridis assessed as growth inhibition at 150 g ai/ha using post-emergence protocol under greenhouse conditions measured 15 days after compound treatment. It is filed as functional. To be noted: 360 h, read-out: GI. Put shortly:
(§2)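 Grass weeds were grown in pots in the greenhouse and sprayed post-emergence at the 1-leaf stage. The spray was formulation concentrate diluted in water. Soil was clay, pH 6.5, 1.6% organic matter, 37.3% clay particles, CEC 12.1 mol/kg. The g.ai/ha rate was active ingredient over pot surface area. Controls were untreated and DMF-treated seedlings.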

Test [6] relates to Echinochloa crus-galli. Description: Herbicidal activity against Echinochloa crus-galli (barnyard grass) assessed as growth inhibition at 150 g ai/ha using post-emergence protocol under greenhouse conditions measured 15 days after compound treatment. It counts as functional. To be noted: 360 h, read-out: GI. Put shortly:
as §2

Test [7] concerns Digitaria sanguinalis. Description: Herbicidal activity against Digitaria sanguinalis (hairy crabgrass) assessed as growth inhibition at 150 g ai/ha using post-emergence protocol under greenhouse conditions measured 15 days after compound treatment. Conditions: 360 h, read-out: GI. It counts as functional. Summed up:
as §2

Test [8] addresses T1, Protoporphyrinogen oxidase (Homo sapiens, UniProt P50336).
T1 sequence (P50336 whole entry): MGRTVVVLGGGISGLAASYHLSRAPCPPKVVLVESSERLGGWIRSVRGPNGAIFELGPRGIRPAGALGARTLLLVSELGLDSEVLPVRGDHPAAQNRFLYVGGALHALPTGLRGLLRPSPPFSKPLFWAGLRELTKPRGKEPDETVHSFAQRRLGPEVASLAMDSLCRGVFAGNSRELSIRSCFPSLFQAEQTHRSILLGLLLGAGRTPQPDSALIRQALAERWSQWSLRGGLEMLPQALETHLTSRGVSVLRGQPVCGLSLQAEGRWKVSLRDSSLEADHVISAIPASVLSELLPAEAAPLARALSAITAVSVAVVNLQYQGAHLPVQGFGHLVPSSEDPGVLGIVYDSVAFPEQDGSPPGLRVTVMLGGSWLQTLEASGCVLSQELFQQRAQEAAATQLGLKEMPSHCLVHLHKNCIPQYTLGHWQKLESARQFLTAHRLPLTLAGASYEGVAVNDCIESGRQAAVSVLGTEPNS
Briefly: Inhibition of Homo sapiens (human) protoporphyrinogen oxidase. Conditions: read-out: Ki.

The Ki is a measure of affinity in units of concentration, obtained from inhibition or displacement. As for `CCOc1cc(N2CC3=C(CCCC3)C2=O)c(Cl)cc1Cl`, the inhibition of growth at 150 g/ha was 50% in test [1]; 50% in test [2]; 50% in test [3]; below 50% in test [4]; below 50% in test [5]; below 50% in test [6]. Further, the inhibition of growth at 150 g/ha in test [7] was below 50%. Moreover, the Ki in test [8] stood at 670 nM.
Turning to `CCOc1cc(N2CC3=C(CCCC3)C2=O)c(F)cc1Cl`, the inhibition of growth at 150 g/ha is 50% in test [1]; 100% in test [2]; above 80% in test [3]; 50% in test [4]; above 80% in test [5]; above 80% in test [6]. Moreover, in test [7], the inhibition of growth at 150 g/ha was above 80%. Also, the Ki in test [8] stood at 200 nM.
As for `CCCOc1cc(N2CC3=C(CCCC3)C2=O)c(Cl)cc1Cl`, the inhibition of growth at 150 g/ha is below 50% in test [1]; below 50% in test [2]; above 80% in test [3]; below 50% in test [4]; below 50% in test [5]; below 50% in test [6]. Also, the inhibition of growth at 150 g/ha in test [7] is below 50%. Further, in test [8], the Ki was 300 nM.
As for `CCCOc1cc(N2CC3=C(CCCC3)C2=O)c(F)cc1Cl`, the inhibition of growth at 150 g/ha is 100% in test [1]; 100% in test [2]; above 80% in test [3]; above 80% in test [4]; above 80% in test [5]; above 80% in test [6]. For the same compound, the inhibition of growth at 150 g/ha in test [7] is above 80%. Also, the Ki in test [8] amounted to 95 nM.
Turning to `C=CCOc1cc(N2CC3=C(CCCC3)C2=O)c(F)cc1Cl`, the inhibition of growth at 150 g/ha in test [1] is 100%; in test [2] it was 100%; in test [3] it was 100%; in test [4] it was above 80%; in test [5], above 80%; in test [6] it was above 80%. Besides, the inhibition of growth at 150 g/ha in test [7] is above 80%. The Ki in test [8] is 120 nM.
For the compound `O=C1C2=C(CCCC2)C(O)N1c1cc(O)c(Br)cc1F` (centres undefined), the inhibition of growth at 150 g/ha in test [1] is 50%; in test [2], 50%; in test [3], 50%; in test [4], below 50%; in test [5] it was below 50%; in test [6], below 50%. For the same compound, in test [7], the inhibition of growth at 150 g/ha is 50%. Moreover, the Ki in test [8] was 19300 nM.
Turning to `O=C1C2=C(CCCC2)C(O)N1c1cc(OCc2cccc(F)c2)c(Cl)cc1F` (centres undefined), the inhibition of growth at 150 g/ha in test [1] was 50%; in test [2], 50%; in test [3], above 80%; in test [4], 50%; in test [5], below 50%; in test [6], below 50%. For the same compound, the inhibition of growth at 150 g/ha in test [7] was 50%. In addition, the inhibitory constant (Ki) in test [8] came to 780 nM.
Regarding `O=C1C2=C(CCCC2)C(O)N1c1cc(OCc2cccc(Cl)c2)c(Cl)cc1F` (centres undefined), the inhibition of growth at 150 g/ha in test [1] is 50%; in test [2], 50%; in test [3] it was 50%; in test [4], 50%; in test [5], below 50%; in test [6], below 50%. The inhibition of growth at 150 g/ha in test [7] is below 50%. For the same compound, the Ki in test [8] was found to be 530 nM.
In the case of `C=CCOc1cc(N2C(=O)C3=C(CCCC3)C2O)c(Cl)cc1Cl` (centres undefined), the inhibition of growth at 150 g/ha in test [1] was 50%; in test [2], 50%; in test [3], 50%; in test [4], 50%; in test [5] it was below 50%; in test [6] it was below 50%. The inhibition of growth at 150 g/ha in test [7] was below 50%. Besides, the Ki in test [8] turned out to be 7450 nM.
As for `C=CCOc1cc(N2C(=O)C3=C(CCCC3)C2O)c(F)cc1Cl` (centres undefined), the inhibition of growth at 150 g/ha in test [1] was 50%; in test [2] it was above 80%; in test [3], above 80%; in test [4], 50%; in test [5], below 50%; in test [6] it was below 50%. Also, the inhibition of growth at 150 g/ha in test [7] was below 50%. In addition, the Ki in test [8] stood at 1030 nM.
As to `CCOc1cc(Cl)c([N+](=O)[O-])cc1N1C(=O)C2=C(CCCC2)C1O` (centres undefined), the inhibition of growth at 150 g/ha in test [1] is 50%; in test [2], 50%; in test [3] it was above 80%; in test [4], below 50%; in test [5] it was below 50%; in test [6] it was below 50%. Further, the inhibition of growth at 150 g/ha in test [7] was below 50%. The Ki in test [8] is 359000 nM.
Turning to `C=CCOC1C2=C(CCCC2)C(=O)N1c1cc(O)c(Br)cc1F` (centres undefined), the inhibition of growth at 150 g/ha is 50% in test [1]; 50% in test [2]; 50% in test [3]; below 50% in test [4]; below 50% in test [5]; 50% in test [6]. The inhibition of growth at 150 g/ha in test [7] is 50%. In addition, in test [8], the inhibition constant (Ki) stood at 41400 nM.
Turning to `COC1C2=C(CCCC2)C(=O)N1c1cc(OCc2cccc(Cl)c2)c(Cl)cc1F` (centres undefined), the inhibition of growth at 150 g/ha is 50% in test [1]; 50% in test [2]; 50% in test [3]; 50% in test [4]; below 50% in test [5]; 50% in test [6]. Moreover, the inhibition of growth at 150 g/ha in test [7] was below 50%. The inhibition constant (Ki) in test [8] stood at 1030 nM.
On to `COc1cc(N2C(=O)C3=C(CCCC3)C2OC)c(F)cc1Cl` (centres undefined), for which the inhibition of growth at 150 g/ha was 50% in test [1]; above 80% in test [2]; above 80% in test [3]; 50% in test [4]; 50% in test [5]; 50% in test [6]. Besides, the inhibition of growth at 150 g/ha in test [7] stood at 50%. For the same compound, the Ki in test [8] was 4490 nM.
In the case of `C=CCOC1C2=C(CCCC2)C(=O)N1c1cc(OCc2cccc(Cl)c2)c(Cl)cc1F` (centres undefined), the inhibition of growth at 150 g/ha in test [1] is 50%; in test [2] it was below 50%; in test [3], above 80%; in test [4], below 50%; in test [5], below 50%; in test [6], below 50%. Moreover, in test [7], the inhibition of growth at 150 g/ha came out at 50%. Also, the Ki in test [8] was determined as 66600 nM.
With `C=CCOc1cc(N2C(=O)C3=C(CCCC3)C2OCC=C)c(F)cc1Cl` (centres undefined), the inhibition of growth at 150 g/ha is above 80% in test [1]; above 80% in test [2]; 100% in test [3]; 100% in test [4]; above 80% in test [5]; 50% in test [6]. For the same compound, the inhibition of growth at 150 g/ha in test [7] is above 80%. Moreover, in test [8], the inhibition constant Ki was determined as 33100 nM.
Take `C=CCOC1C2=C(CCCC2)C(=O)N1c1cc(OCC)c(Cl)cc1F` (centres undefined): the inhibition of growth at 150 g/ha was found to be 100% in test [1]; 100% in test [2]; 100% in test [3]; 50% in test [4]; 50% in test [5]; 50% in test [6]. Further, the inhibition of growth at 150 g/ha in test [7] was 50%. The Ki in test [8] was found to be 7020 nM.
For the compound `O=C1NC(=O)c2cc(Cl)ccc21` [4-CHLORO-PHTHALIMIDE], in test [8], the Ki turned out to be 87900 nM.
For `Cc1nn(-c2cc(NS(C)(=O)=O)c(Cl)cc2Cl)c(=O)n1C(F)F` [SULFENTRAZONE], the inhibition of growth at 150 g/ha in test [1] is 100%; in test [2] it was 100%; in test [3], 100%; in test [4], 100%; in test [5], above 80%; in test [6], below 50%. In addition, the inhibition of growth at 150 g/ha in test [7] is below 50%.
